Laboratory results taken from ChEMBL document CHEMBL5375965, “Discovery of New Broad-Spectrum Anti-Infectives for Eukaryotic Pathogens Using Bioorganometallic Chemistry” (J Med Chem, 2023).
Calls of active or inactive are those of the source. The rule behind the calls is not given here.

Columns and labels:
Brugia pahangi [1] = experiment: Antinematodal activity against Brugia pahangi assessed as inhibition of worm motility at day 6 by worminator analysis; type: functional; conditions: time 6 day
In short: (§1)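 Single adult female worm per well in RPMI-1640 (25 mM HEPES, 2.0 g/L NaHCO₃, 5% heat-inactivated FBS, 1X antibiotic/antimycotic), 4 replicate wells, 6 days at 37°C, 5% CO₂. Motility recorded 60 s per plate on days 0, 1, 2, 3 and 6 as pixels displaced/s. Inhibition = (1 − treated MMU/mean 1% DMSO control MMU) × 100, floored at zero. IC₅₀ from 3- and 6-point dilutions.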

Trichuris muris [2] = experiment: Antinematodal activity against Trichuris muris assessed as inhibition of worm motility at day 1 by worminator analysis; type: functional
In short: as §1, with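 “Two” for “Single”, “worms” for “female worm”, “plate as pixels displaced/s” for “plate”, “6.” for “6 as pixels displaced/s.”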

Trichuris muris [3] = experiment: Antinematodal activity against Trichuris muris assessed as inhibition of worm motility at day 6 by worminator analysis; type: functional; conditions: time 6 day
In short: as §1, with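 “Two” for “Single”, “worms” for “female worm”, “plate as pixels displaced/s” for “plate”, “6.” for “6 as pixels displaced/s.”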

Trichuris muris [4] = experiment: Antinematodal activity against Trichuris muris assessed as inhibition of worm motility at day 2 by worminator analysis; type: functional; conditions: time 2 day
In short: as §1, with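 “Two” for “Single”, “worms” for “female worm”, “plate as pixels displaced/s” for “plate”, “6.” for “6 as pixels displaced/s.”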

Brugia pahangi [5] = experiment: Antinematodal activity against Brugia pahangi assessed as inhibition of worm motility at day 3 by worminator analysis; type: functional; conditions: time 3 day; in short: as §1
Candida albicans [6] = experiment: Antifungal activity against Candida albicans CAAL28 infected in BALB/c mouse candidiasis model administered once daily for 3 days; type: functional, organism-based; conditions: CAAL28, 72 h
Brugia pahangi [7] = experiment: Antinematodal activity against Brugia pahangi assessed as inhibition of worm motility at day 2 by worminator analysis; type: functional; conditions: time 2 day; in short: as §1
Candida albicans [8] = experiment: Antifungal activity against Candida albicans CAAL28 infected in BALB/c mouse candidiasis model assessed as animal survival pre-infected for 1 hr followed by compound addition at 10 mg/kg administered once daily for 3 days and measured on day 4 (reference value: 25%); type: functional; conditions: time 4 day
Trichuris muris [9] = experiment: Antinematodal activity against Trichuris muris assessed as inhibition of worm motility measured immediately by worminator analysis; type: functional
In short: as §1, with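 “Two” for “Single”, “worms” for “female worm”, “plate as pixels displaced/s” for “plate”, “6.” for “6 as pixels displaced/s.”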

Trichuris muris [10] = experiment: Antinematodal activity against Trichuris muris assessed as inhibition of worm motility at day 5 by worminator analysis; type: functional; conditions: time 5 day
Brugia pahangi [11] = experiment: Antinematodal activity against Brugia pahangi assessed as inhibition of worm motility measured immediately by worminator analysis; type: functional; in short: as §1
Brugia pahangi [12] = experiment: Antinematodal activity against Brugia pahangi assessed as inhibition of worm motility at day 1 by worminator analysis; type: functional; conditions: time 1 day; in short: as §1
Brugia pahangi [13] = experiment: Antinematodal activity against Brugia pahangi infected in mongolian jirds assessed as tissue damage in reproductive tracts pre-infected for 5 months followed by compound addition at 10 mg/kg, po administered twice daily for 5 days; type: functional, organism-based; conditions: time 5.0 day
In short: (§2)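 Male jirds (5–7 weeks, 50–60 g) infected ip with 200 L3. At 5 months, dosed orally in 5% glucose; vehicle received 5% glucose. Necropsy 5 days after last dose. Adult females fixed in 2.5% glutaraldehyde/2% paraformaldehyde in 0.1 M cacodylate, Spurr-embedded, ultrathin sections contrasted with uranyl substitute and lead citrate, imaged by TEM.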

Trichuris muris [14] = experiment: Downregulation of Hippo gene expression in Trichuris muris at 100 uM incubated for 2 to 3 hrs; type: functional; conditions: time 2-3 hrs
In short: (§3)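 Adult female worms exposed in vitro to compound or 1% DMSO vehicle, then frozen at −80°C. RNA-seq reads aligned to the T. muris genome (PRJEB126, WBPS16) with STAR and counted per gene with featureCounts. Expression expressed as FPKM. Fold changes and significance relative to DMSO controls calculated with DESeq2.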

Trichuris muris [15] = experiment: Downregulation of mitochondrial acyl carrier reductase expression in Trichuris muris at 100 uM incubated for 2 to 3 hrs; type: functional; conditions: time 2-3 hrs; in short: as §3
Brugia pahangi [16] = experiment: Antinematodal activity against Brugia pahangi infected in mongolian jirds assessed as reduction in number of microfilarial release at 10 mg/kg, po administered twice daily for 5 days; type: functional, organism-based; conditions: time 5.0 day
In short: (§4)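 Male jirds (5–7 weeks, 50–60 g) infected ip with 200 L3. Oral dosing in 5% glucose started 5 months post-infection; vehicle received 5% glucose. Necropsy 5 days after last dose (6 animals/treated group, 9 vehicle). Worms recovered and counted. Ex vivo MF release compared by Kruskal–Wallis/Dunn. Embryograms were scored blinded by hemocytometer, ≥200 stages per female, 6–9 females/group, and analysed by two-way ANOVA/Dunnett versus vehicle.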

Brugia pahangi [17] = experiment: Antinematodal activity against Brugia pahangi infected in mongolian jirds assessed as increase in number of deformed eggs at 10 mg/kg, po administered twice daily for 5 days; type: functional, organism-based; conditions: time 5.0 day; in short: as §4
Brugia pahangi [18] = experiment: Antinematodal activity against Brugia pahangi infected in mongolian jirds assessed as reduction in number of eggs at 10 mg/kg, po administered twice daily for 5 days; type: functional, organism-based; conditions: time 5.0 day; in short: as §4
Trichuris muris [19] = experiment: Downregulation of acyl-CoA synthetase expression in Trichuris muris at 100 uM incubated for 2 to 3 hrs; type: functional; conditions: time 2-3 hrs; in short: as §3
Trichuris muris [20] = experiment: Downregulation of AMPK gene expression in Trichuris muris at 100 uM incubated for 2 to 3 hrs; type: functional; conditions: time 2-3 hrs; in short: as §3
Brugia pahangi [21] = experiment: Antinematodal activity against Brugia pahangi infected in mongolian jirds assessed as deformed embryos with globular material pre-infected for 5 months followed by compound addition at 10 mg/kg, po administered twice daily for 5 days; type: functional, organism-based; conditions: time 5.0 day; in short: as §2
Brugia pahangi [22] = experiment: Antinematodal activity against Brugia pahangi infected in mongolian jirds assessed as reduction in worm fecundity at 10 mg/kg, po administered twice daily for 5 days; type: functional, organism-based; conditions: time 5.0 day; in short: as §4
Trichuris muris [23] = experiment: Downregulation of fatty acid synthase expression in Trichuris muris at 100 uM incubated for 2 to 3 hrs; type: functional; conditions: time 2-3 hrs; in short: as §3
Brugia pahangi [24] = experiment: Antinematodal activity against Brugia pahangi infected in mongolian jirds assessed as reduction in reproductive output at 10 mg/kg, po administered twice daily for 5 days; type: functional, organism-based; conditions: time 5.0 day; in short: as §4
Brugia pahangi [25] = experiment: Antinematodal activity against Brugia pahangi infected in mongolian jirds assessed as embryos with autophagolysosomes pre-infected for 5 months followed by compound addition at 10 mg/kg, po administered twice daily for 5 days; type: functional, organism-based; conditions: time 5.0 day; in short: as §2
Saccharomyces cerevisiae [26] = experiment: Antifungal activity against Saccharomyces cerevisiae harboring heterozygous RPC19 deletion mutant assessed as sensitivity by measuring ratio of control intensity to treatment intensity by chemogenomic screening analysis relative to control; type: functional
Brugia pahangi [27] = experiment: Antinematodal activity against Brugia pahangi infected in mongolian jirds assessed as deformed embryos with vacuolated spaces pre-infected for 5 months followed by compound addition at 10 mg/kg, po administered twice daily for 5 days; type: functional, organism-based; conditions: time 5.0 day; in short: as §2
Trichuris muris [28] = experiment: Downregulation of Wnt gene expression in Trichuris muris at 100 uM incubated for 2 to 3 hrs; type: functional; conditions: time 2-3 hrs; in short: as §3
Brugia pahangi [29] = experiment: Antinematodal activity against Brugia pahangi infected in mongolian jirds assessed as reduction in worm burden at 10 mg/kg, po administered twice daily for 5 days; type: functional, organism-based; conditions: time 5.0 day; in short: as §4
Saccharomyces cerevisiae [30] = experiment: Antifungal activity against Saccharomyces cerevisiae harboring heterozygous PMP1 deletion mutant assessed as sensitivity by measuring ratio of control intensity to treatment intensity by chemogenomic screening analysis relative to control; type: functional
Saccharomyces cerevisiae [31] = experiment: Antifungal activity against Saccharomyces cerevisiae harboring heterozygous YGR115C deletion mutant assessed as sensitivity by measuring ratio of control intensity to treatment intensity by chemogenomic screening analysis relative to control; type: functional
Saccharomyces cerevisiae [32] = experiment: Antifungal activity against Saccharomyces cerevisiae harboring heterozygous PMC1 deletion mutant assessed as sensitivity by measuring ratio of control intensity to treatment intensity by chemogenomic screening analysis relative to control; type: functional
Saccharomyces cerevisiae [33] = experiment: Antifungal activity against Saccharomyces cerevisiae harboring heterozygous RSC9 deletion mutant assessed as sensitivity by measuring ratio of control intensity to treatment intensity by chemogenomic screening analysis relative to control; type: functional
Trichuris muris [34] = experiment: Downregulation of mTOR gene expression in Trichuris muris at 100 uM incubated for 2 to 3 hrs; type: functional; conditions: time 2-3 hrs; in short: as §3
Brugia pahangi [35] = experiment: Antinematodal activity against Brugia pahangi infected in mongolian jirds assessed as deformed embryos with punctate pre-infected for 5 months followed by compound addition at 10 mg/kg, po administered twice daily for 5 days; type: functional, organism-based; conditions: time 5.0 day; in short: as §2
Brugia pahangi [36] = experiment: Antinematodal activity against Brugia pahangi by worminator analysis; type: functional, organism-based; in short: as §1
Trichuris muris [37] = experiment: Antinematodal activity against Trichuris muris by worminator analysis; type: functional, organism-based
In short: as §1, with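 “Two” for “Single”, “worms” for “female worm”, “plate as pixels displaced/s” for “plate”, “6.” for “6 as pixels displaced/s.”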

Brugia pahangi [38] = experiment: Antinematodal activity against Brugia pahangi infected in mongolian jirds assessed as embryos with mature lysosomes pre-infected for 5 months followed by compound addition at 10 mg/kg, po administered twice daily for 5 days; type: functional, organism-based; conditions: time 5.0 day; in short: as §2
Saccharomyces cerevisiae [39] = experiment: Antifungal activity against Saccharomyces cerevisiae harboring heterozygousYDL144C deletion mutant assessed as sensitivity by measuring ratio of control intensity to treatment intensity by chemogenomic screening analysis relative to control; type: functional
Saccharomyces cerevisiae [40] = experiment: Antifungal activity against Saccharomyces cerevisiae harboring heterozygous HYP2 deletion mutant assessed as sensitivity by measuring ratio of control intensity to treatment intensity by chemogenomic screening analysis relative to control; type: functional
Saccharomyces cerevisiae [41] = experiment: Antifungal activity against Saccharomyces cerevisiae harboring heterozygous ENP1 deletion mutant assessed as sensitivity by measuring ratio of control intensity to treatment intensity by chemogenomic screening analysis relative to control; type: functional
Saccharomyces cerevisiae [42] = experiment: Antifungal activity against Saccharomyces cerevisiae harboring heterozygous YPR136C deletion mutant assessed as sensitivity by measuring ratio of control intensity to treatment intensity by chemogenomic screening analysis relative to control; type: functional
Saccharomyces cerevisiae [43] = experiment: Antifungal activity against Saccharomyces cerevisiae harboring heterozygous UTP14 deletion mutant assessed as sensitivity by measuring ratio of control intensity to treatment intensity by chemogenomic screening analysis relative to control; type: functional

Compound: OC(Cn1cncn1)(Cn1cncn1)c1ccc(F)cc1F [FLUCONAZOLE]
- inhibition (INH) (Brugia pahangi [1]): 4%
- inhibition (INH) (Trichuris muris [2]): 6%
- inhibition (INH) (Trichuris muris [3]): 13%
- inhibition (INH) (Trichuris muris [4]): 21%
- inhibition (INH) (Brugia pahangi [5]): 11%
- IC50 (Candida albicans [6]): > 100 µM
- inhibition (INH) (Brugia pahangi [7]): 7%
- Activity (Candida albicans [8]): >50%
- inhibition (INH) (Trichuris muris [9]): 6%
- inhibition (INH) (Trichuris muris [10]): 20%
- inhibition (INH) (Brugia pahangi [11]): 10%
- inhibition (INH) (Brugia pahangi [12]): 15%

Compound: CC(C1C2CC3CC(C2)CC1C3)N(C)CC(O)(Cn1cncn1)c1ccc(F)cc1F.Cl (stereo not drawn)
- Activity (Brugia pahangi [13]): Active
- inhibition (INH) (Brugia pahangi [1]): 100%
- Activity (Trichuris muris [14]): Active
- Activity (Trichuris muris [15]): Active
- inhibition (INH) (Trichuris muris [2]): 32%
- Activity (Brugia pahangi [16]): Active
- Activity (Brugia pahangi [17]): Active
- inhibition (INH) (Trichuris muris [3]): 93%
- Activity (Brugia pahangi [18]): Active
- Activity (Trichuris muris [19]): Active
- Activity (Trichuris muris [20]): Active
- inhibition (INH) (Trichuris muris [4]): 42%
- inhibition (INH) (Brugia pahangi [5]): 99%
- Activity (Brugia pahangi [21]): Active
- Activity (Brugia pahangi [22]): Active
- Activity (Trichuris muris [23]): Active
- Activity (Brugia pahangi [24]): Active
- Activity (Brugia pahangi [25]): Active
- log2(ratio) (Saccharomyces cerevisiae [26]): -4.18
- Activity (Brugia pahangi [27]): Active
- inhibition (INH) (Brugia pahangi [7]): 100%
- inhibition (INH) (Trichuris muris [9]): 10%
- Activity (Trichuris muris [28]): Active
- Activity (Brugia pahangi [29]): Active
- log2(ratio) (Saccharomyces cerevisiae [30]): -6.54
- log2(ratio) (Saccharomyces cerevisiae [31]): -4.65
- log2(ratio) (Saccharomyces cerevisiae [32]): -4.67
- inhibition (INH) (Trichuris muris [10]): 98%
- log2(ratio) (Saccharomyces cerevisiae [33]): -6.48
- inhibition (INH) (Brugia pahangi [11]): 100%
- inhibition (INH) (Brugia pahangi [12]): 100%
- Activity (Trichuris muris [34]): Active
- Activity (Brugia pahangi [35]): Active
- IC50 (Brugia pahangi [36]): 2.2 µM
- IC50 (Trichuris muris [37]): 20.4 µM
- Activity (Brugia pahangi [38]): Active

Compound: CN(CCc1ccccc1)CC(O)(Cn1cncn1)c1ccc(F)cc1F.Cl (stereo not drawn)
- log2(ratio) (Saccharomyces cerevisiae [39]): -4.93
- inhibition (INH) (Brugia pahangi [1]): 14%
- inhibition (INH) (Trichuris muris [2]): 15%
- inhibition (INH) (Trichuris muris [3]): 0%
- inhibition (INH) (Trichuris muris [4]): 10%
- inhibition (INH) (Brugia pahangi [5]): 8%
- log2(ratio) (Saccharomyces cerevisiae [40]): -2.45
- inhibition (INH) (Brugia pahangi [7]): 6%
- log2(ratio) (Saccharomyces cerevisiae [41]): -2.17
- inhibition (INH) (Trichuris muris [9]): 15%
- inhibition (INH) (Trichuris muris [10]): 1%
- log2(ratio) (Saccharomyces cerevisiae [42]): -3.12
- inhibition (INH) (Brugia pahangi [11]): 32%
- inhibition (INH) (Brugia pahangi [12]): 19%
- log2(ratio) (Saccharomyces cerevisiae [43]): -5.53
